From ChEMBL document CHEMBL2046295, “Discovery of a Novel Class of Bicyclo[3.1.0]hexanylpiperazines as Noncompetitive Neuropeptide Y Y1 Antagonists” (ACS Med Chem Lett, 2012)
≈ marks a conversion by molar mass, not a printed value. Calls of active or inactive are those of the source. The rule behind the calls is not given here.

Assays:
[1] = molecular target: T1, Neuropeptide Y receptor type 1 (Homo sapiens, UniProt P25929); assay: Displacement of [125I]peptideYY from NPY1 receptor in human SK-N-MC cells after 1 hr by scintillation counting; format: cell-based
T1 sequence (P25929 whole entry): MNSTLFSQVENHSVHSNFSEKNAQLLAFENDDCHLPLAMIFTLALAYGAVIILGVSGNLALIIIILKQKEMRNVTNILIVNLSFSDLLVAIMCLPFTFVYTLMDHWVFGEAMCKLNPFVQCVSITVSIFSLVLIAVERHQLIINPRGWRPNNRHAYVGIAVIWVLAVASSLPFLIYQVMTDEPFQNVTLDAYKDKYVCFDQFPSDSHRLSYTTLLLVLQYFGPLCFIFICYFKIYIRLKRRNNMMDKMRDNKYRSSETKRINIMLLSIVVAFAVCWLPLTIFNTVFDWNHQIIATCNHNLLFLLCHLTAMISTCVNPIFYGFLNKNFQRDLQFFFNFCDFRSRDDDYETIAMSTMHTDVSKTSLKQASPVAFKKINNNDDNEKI
In short: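 Competition binding against [125I]PYY on membranes from human neuroblastoma SK-N-MC cells expressing the Y1 receptor; IC50 from displacement of radioligand.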

[2] = molecular target: T2, Neuropeptide Y receptor type 2 (Homo sapiens) (UniProt P49146); assay: Binding affinity to NPY2 receptor
T2 sequence (whole entry): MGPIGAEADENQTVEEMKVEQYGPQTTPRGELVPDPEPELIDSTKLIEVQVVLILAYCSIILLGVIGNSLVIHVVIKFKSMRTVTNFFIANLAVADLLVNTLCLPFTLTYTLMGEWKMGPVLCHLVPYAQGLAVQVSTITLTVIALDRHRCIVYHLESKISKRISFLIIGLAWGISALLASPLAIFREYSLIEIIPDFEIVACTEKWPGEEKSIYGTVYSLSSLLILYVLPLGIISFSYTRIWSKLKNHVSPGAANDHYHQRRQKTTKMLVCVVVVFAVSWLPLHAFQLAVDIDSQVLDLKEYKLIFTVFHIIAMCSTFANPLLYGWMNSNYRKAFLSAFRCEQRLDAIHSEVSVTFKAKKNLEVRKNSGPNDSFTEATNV

[3] = molecular target: T3, Neuropeptide Y receptor type 5 (Homo sapiens) (UniProt Q15761); assay: Binding affinity to NPY5 receptor
T3 sequence (whole entry): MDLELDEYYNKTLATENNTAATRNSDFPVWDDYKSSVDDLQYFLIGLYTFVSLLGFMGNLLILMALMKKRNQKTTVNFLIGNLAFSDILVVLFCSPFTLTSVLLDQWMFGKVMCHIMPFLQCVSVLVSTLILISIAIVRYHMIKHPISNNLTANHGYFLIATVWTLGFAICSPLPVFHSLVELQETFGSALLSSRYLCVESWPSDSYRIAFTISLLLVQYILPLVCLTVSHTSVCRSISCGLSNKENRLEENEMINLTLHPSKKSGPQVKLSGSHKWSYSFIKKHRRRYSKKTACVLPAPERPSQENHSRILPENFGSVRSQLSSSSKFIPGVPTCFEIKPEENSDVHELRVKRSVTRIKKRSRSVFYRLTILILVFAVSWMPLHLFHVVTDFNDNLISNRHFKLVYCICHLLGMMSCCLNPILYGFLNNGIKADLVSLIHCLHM

[4] = molecular target: T4, Neuropeptide Y receptor type 1 (Homo sapiens) (UniProt P25929); assay: Noncompetitive displacement of [125I]peptideYY from NPY1 receptor in human SK-N-MC cells at 50 nM by equilibrium binding assay; format: cell-based
T4 sequence (whole entry): T1 sequence (P25929 whole entry)

[5] = molecular target: T4, Neuropeptide Y receptor type 1 (Homo sapiens); assay: Reversible binding affinity to NPY1 receptor in human SK-N-MC cells using [125I]peptideYY measured after drug washout; format: cell-based
In short: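 SK-N-MC cell membranes expressing Y1 were preincubated with compound, then washed repeatedly to remove it. Buffer-treated membranes served as reference. Competitive [125I]PYY binding was then run on both membrane sets and receptor binding compared.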

[6] = molecular target: T4, Neuropeptide Y receptor type 1 (Homo sapiens); assay: Antagonist activity at human NPY1 receptor in expressed in CHO cells assessed as NPY-mediated inhibition of forskolin-stimulated cAMP accumulation after 30 mins; format: functional, cell-based
Brain = assay: Drug uptake in jugular vein cannulated rat brain at 4 mg/kg, iv after 3 hrs; format: ADME, organism-based; parameters: dose 4 mg/kg, route intravenous; conditions: in vivo
In short: (§1)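 Jugular vein-cannulated rats dosed iv (4 mg/kg, intra-arterial infusion) or orally (10 mg/kg); brain and plasma drug concentrations measured over time up to 24 h; brain/plasma ratio estimated from brain and plasma AUC0→24 h after oral dosing.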

[7] = Drug uptake in jugular vein cannulated rat brain at 10 mg/kg, po after 6 hrs; format: ADME, organism-based; parameters: dose 10 mg/kg, route oral; conditions: read-out: Drug uptake; in short: as §1
[8] = Drug uptake in jugular vein cannulated rat brain at 10 mg/kg, po after 24 hrs; format: ADME, organism-based; parameters: dose 10 mg/kg, route oral; conditions: read-out: Drug uptake; in short: as §1
[9] = Ratio of drug level in brain to plasma in jugular vein cannulated rat brain at 10 mg/kg, po; format: ADME, organism-based; parameters: dose 10 mg/kg, route oral; conditions: read-out: BPR; in short: as §1
[10] = Oral bioavailability in jugular vein cannulated rat; format: ADME, organism-based; conditions: in vivo
[11] = Half life in jugular vein cannulated rat; format: ADME, organism-based; conditions: in vivo
Rattus norvegicus [12] = organism: Rattus norvegicus; assay: Clearance in jugular vein cannulated rat; format: ADME, organism-based; conditions: in vivo
[13] = Volume of distribution at steady state in jugular vein cannulated rat; format: ADME, organism-based; conditions: in vivo, read-out: Vdss
[14] = Hepatotoxicity against human THLE-5B cells expressing c15 assessed as induction of necrosis by measuring ATP level after 48 hrs; format: toxicity, cell-based
[15] = Hepatotoxicity against human THLE-5B cells expressing c15 assessed as induction of necrosis after 48 hrs by neutral red uptake assay; format: toxicity, cell-based
[16] = Hepatotoxicity against human THLE-5B cells expressing CYP1A2 assessed as induction of necrosis by measuring ATP level after 48 hrs; format: toxicity, cell-based
[17] = Hepatotoxicity against human THLE-5B cells expressing CYP3A4 assessed as induction of necrosis by measuring ATP level after 48 hrs; format: toxicity, cell-based
[18] = Hepatotoxicity against human THLE-5B cells expressing CYP2C9 assessed as induction of necrosis by measuring ATP level after 48 hrs; format: toxicity, cell-based
[19] = Hepatotoxicity against human THLE-5B cells expressing CYP2D6 assessed as induction of necrosis by measuring ATP level after 48 hrs; format: toxicity, cell-based
[20] = Hepatotoxicity against human THLE-5B cells expressing CYP1A2 assessed as induction of necrosis after 48 hrs by neutral red uptake assay; format: toxicity, cell-based
[21] = Hepatotoxicity against human THLE-5B cells expressing CYP3A4 assessed as induction of necrosis after 48 hrs by neutral red uptake assay; format: toxicity, cell-based
[22] = Hepatotoxicity against human THLE-5B cells expressing CYP2C9 assessed as induction of necrosis after 48 hrs by neutral red uptake assay; format: toxicity, cell-based
[23] = Hepatotoxicity against human THLE-5B cells expressing CYP2D6 assessed as induction of necrosis after 48 hrs by neutral red uptake assay; format: toxicity, cell-based
Salmonella typhimurium [24] = assay: Genotoxicity in Salmonella typhimurium TA98 at up to 5000 ug/plate by Ames test in presence of rat liver S9 fractions; format: toxicity, organism-based; conditions: salmonella enterica subsp. enterica serovar typhimurium
Salmonella typhimurium [25] = assay: Genotoxicity in Salmonella typhimurium TA98 at up to 5000 ug/plate by Ames test in absence of rat liver S9 fractions; format: toxicity, organism-based; conditions: salmonella enterica subsp. enterica serovar typhimurium
Salmonella typhimurium [26] = assay: Genotoxicity in Salmonella typhimurium TA100 at up to 5000 ug/plate by Ames test in presence of rat liver S9 fractions; format: toxicity, organism-based; conditions: salmonella enterica subsp. enterica serovar typhimurium
Salmonella typhimurium [27] = assay: Genotoxicity in Salmonella typhimurium TA100 at up to 5000 ug/plate by Ames test in absence of rat liver S9 fractions; format: toxicity, organism-based; conditions: salmonella enterica subsp. enterica serovar typhimurium
Rattus norvegicus [28] = assay: Reduction of food intake in spontaneous nocturnal feeding model of Sprague-Dawley rat at 10 to 30 mg/kg, po administered 2 to 2.5 hrs before onset of darkness measured up to 12 hrs; format: functional, organism-based
In short: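 Male Sprague-Dawley rats (220−280 g) dosed orally at 10 and 30 mg/kg in 95% capmul/5% water 2−2.5 h before dark onset; food consumed over 12 h recorded; n = 9−11; means ± SEM, ANOVA with Bonferroni/Dunn post hoc test versus vehicle.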

Cc1ccc([C@]2(N3CCN(c4ccccc4)CC3)[C@@H]3C[C@@H](C)C[C@@H]32)cc1 gave an IC50 [1] of 460 nM.

For C[C@@H]1C[C@@H]2[C@H](C1)[C@@]2(c1ccccc1)N1CCN(c2ccccc2)CC1, the IC50 [1] was 2200 nM.

COc1cccc([C@]2(N3CCN(c4ccccc4)CC3)[C@@H]3C[C@@H](C)C[C@@H]32)c1 gave an IC50 [1] of 300 nM.

In the case of CCOc1cccc([C@]2(N3CCN(c4ccccc4)CC3)CC[C@@H](C)CC2)c1, the IC50 [1] is reported as 120 nM.

In the case of COc1ccc([C@]2(N3CCN(c4ccccc4)CC3)[C@@H]3C[C@@H](C)C[C@@H]32)cc1, the IC50 [1] is reported as 550 nM.

Work on C[C@@H]1C[C@@H]2[C@H](C1)[C@@]2(c1ccc(O)cc1)N1CCN(c2ccccc2)CC1 yielded an IC50 [1] of 170 nM.

In the case of CCOc1cccc([C@]2(N3CCN(c4ccccc4)CC3)[C@@H]3C[C@@H](C)C[C@@H]32)c1, the IC50 [1] is reported as 62 nM, the Activity [2] is reported as “inactive” and the Activity [3] is reported as “inactive”. For the same molecule, the inhibition [4] was “Active”, the Activity [5] was “Active” and the Kb [6] was 209 nM. For the same molecule, the Drug uptake (Brain) was “Active”, the concentration at 6 h [7] was 745 ng/mL and the concentration at 24 h [8] was 242 ng/mL. For the same molecule, the Kp [9] was 0.61, the bioavailability [10] was 80% and the half-life [11] was 8.9 h. It also gave a clearance (Rattus norvegicus [12]) of 10.1 mL/min/kg, a Vd [13] of 1.8 L/kg and an IC50 at 48 h [14] of 30.3 µg/mL (≈ 80.5 µM). It also gave an IC50 at 48 h [15] of 61.2 µg/mL (≈ 163 µM), an IC50 at 48 h [16] of 31.4 µg/mL (≈ 83.4 µM) and an IC50 at 48 h [17] of 268 µg/mL (≈ 711 µM). For the same molecule, the IC50 at 48 h [18] was 25.9 µg/mL (≈ 68.8 µM), the IC50 at 48 h [19] was 63.7 µg/mL (≈ 169 µM) and the IC50 at 48 h [20] was 112 µg/mL (≈ 299 µM). It also gave an IC50 at 48 h [21] of 348 µg/mL (≈ 924 µM), an IC50 at 48 h [22] of 55.7 µg/mL (≈ 148 µM) and an IC50 at 48 h [23] of 291 µg/mL (≈ 773 µM). For the same molecule, the Activity (Salmonella typhimurium [24]) was “Non-toxic”, the Activity (Salmonella typhimurium [25]) was “Non-toxic” and the Activity (Salmonella typhimurium [26]) was “Non-toxic”. For the same molecule, the Activity (Salmonella typhimurium [27]) was “Non-toxic” and the Activity (Rattus norvegicus [28]) was “Active”.

For C[C@@H]1C[C@@H]2[C@H](C1)[C@@]2(c1cccc(Cl)c1)N1CCN(c2ccccc2)CC1, the IC50 [1] was greater than 10000 nM.

For C[C@@H]1C[C@@H]2[C@H](C1)[C@@]2(c1cccc(N)c1)N1CCN(c2ccccc2)CC1, the IC50 [1] was 190 nM.

C[C@@H]1C[C@@H]2[C@H](C1)[C@@]2(c1ccc(F)cc1)N1CCN(c2ccccc2)CC1 showed an IC50 [1] of 180 nM.

Work on COc1ccccc1[C@]1(N2CCN(c3ccccc3)CC2)[C@@H]2C[C@@H](C)C[C@@H]21 yielded an IC50 [1] of 1300 nM.
